Laboratory results: paper PMC2248718 (The Journal of General Physiology, 2008)

Assays:
[1] = target: wild-type SUR2A/Kir6.2 KATP channels expressed in HEK293 cells (UniProt P70170+Q14654); assay: Inside-out patch-clamp of recombinant wild-type KATP channels; assay type: cell-based; conditions: WT
[2] = tested on: ED mutant SUR2A/Kir6.2 channels; assay: Inside-out patch-clamp of ED domain mutant KATP channels; assay type: cell-based; conditions: ED mutants; 300 μM MgADP, channels inhibited by 300 μM ATP
Summary of the method: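 SUR2A (wild type or ED-mutated) was transiently cotransfected with Kir6.2 (5 μg:1 μg, plus 0.5 μg GFP reporter) into HEK293 cells grown in DMEM/10% FBS/2 mM glutamine, and recorded 48–72 h later. Inside-out patches at −60 mV, 32 ± 1°C. Pipette (mM): KCl 140, CaCl₂ 1, MgCl₂ 1, HEPES-KOH 5, pH 7.3. Bath (mM): KCl 140, MgCl₂ 1, EGTA 5, HEPES-KOH 5, pH 7.3, with nucleotides and drugs added.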

[3] = target: wild-type SUR2A (NBD1) coexpressed with Kir6.2, HEK293 membranes (Mus musculus, UniProt P70170); assay: 8-azido-[γ-32P]ATP photoaffinity labeling, post-incubation with ADP, wild type; assay type: binding; conditions: WT; MgADP titration 0.05 to 1.0 mM
[4] = tested on: ED-mutated SUR2A (entire deletion and Q/N mutants) coexpressed with Kir6.2, HEK293 membranes; assay: 8-azido-[γ-32P]ATP photoaffinity labeling, post-incubation with ADP, ED mutants; assay type: binding; conditions: ED-mutated constructs; MgADP 0.05 to 1.0 mM
[5] = target: SUR2A entire deletion (Δ948–962)/Kir6.2 KATP channels expressed in HEK293 cells (UniProt P70170+Q14654, DEL948-962); assay: Inside-out patch-clamp of entire ED deletion KATP channels; assay type: cell-based; conditions: glyburide 10 μM, monophasic response
[6] = tested on: SUR2A entire Q/N mutant/Kir6.2 KATP channels expressed in HEK293 cells; assay: Inside-out patch-clamp of entire Q/N mutant KATP channels; assay type: cell-based; conditions: glyburide 10 μM

With Nc1ncnc2c1ncn2[C@@H]1O[C@H](COP(=O)([O-])OP(=O)([O-])O)[C@@H](O)[C@H]1O.[Mg+2] [MgADP] the “Reversal of ATP-induced channel inhibition by MgADP” value ([1]; 300 μM MgADP, channels inhibited by 300 μM ATP) was “readily reversed”, the “Reversal of ATP-induced channel inhibition by MgADP” value [2] was “unable to reverse such inhibition” and the “MgADP concentration at maximum increase of 8-azido-[γ-32P]ATP labeling” value [3] was 500 µM. The “Effect of MgADP on 8-azido-[γ-32P]ATP labeling” value [4] was “did not affect labeling”.

For COc1ccc(Cl)cc1C(=O)NCCc1ccc(S(=O)(=O)NC(=O)NC2CCCCC2)cc1 [glyburide], the “Pattern of glyburide blockade in the presence of MgADP” value ([1]; glyburide 10 μM, 300 μM MgADP) was “both phases were blunted”, the “Profile of glyburide inhibition in the presence of AMP-PNP” value ([1]; glyburide 10 μM, AMP-PNP 50 μM) was “indistinguishable from the effect of glyburide in the absence of nucleotides” and the “Fast phase: instantaneous blockade, fraction of the channel population” value ([1]; glyburide 10 μM, no nucleotides) was 59 ± 11%. The “Slow phase: gradual dissipation of channel activity” value ([1]; glyburide 10 μM, no nucleotides, within 2–3 min) was 93 ± 3%, the “Glyburide-induced reduction in overall channel activity” value [5] was 21 ± 5% and the “Glyburide responsiveness compared with wild type” value [6] was “reduced glyburide responsiveness”.

In the case of CC(N/C(=N\C#N)Nc1ccncc1)C(C)(C)C (centres unmarked) [pinacidil], the “Channel activity reversed by pinacidil against ATP inhibition” value ([1]; 50 μM pinacidil, 300 μM ATP, relative to activity in the absence of nucleotides) is reported as “close to the maximum level”.
